Inconclusive results are not listed.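 Rule for the calls, unless noted: active = growth inhibition above 25% in both replicates, a cutoff set 3 SD above the mean; inconclusive = above 25% in only one replicate; inactive = the rest.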
Experiments:
[1] = OD615 S. cerevisiae growth inhibition, permissive medium, pilot counter-assay, permissive growth control for S. cerevisiae lifespan shortening project (AID 705); details: OD615, 24 h, at 10 µM, stronger effect = higher value
Summary of the method: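 System: engineered DeaD yeast; Medium: permissive raffinose/galactose medium; Compound dosing: 10 µM single dose, 0.25% DMSO; Incubation: 4 h cell pre-growth, 24 h exposure at 30 °C; Technique: OD at 615 nm; Evaluation: growth inhibition from lowered OD615 after 24 h.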

[2] = Restrictive medium S. cerevisiae growth inhibition, OD615, pilot screen of yeast lifespan reduction project, restrictive growth control (AID 706;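 active = growth inhibition above a set limit, 3 SD over mean compound inhibition, in both replicates, cut at about 43% in these data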;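 note: modified DeaD lifespan yeast strain shifted to restrictive glucose medium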); details: OD615, 48 h, at 10 µM, stronger effect = higher value
Summary of the method: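 Material: modified S. cerevisiae; buffer or medium: CSMM-D glucose medium; doses: one concentration, 10 µM final, 0.25% DMSO; incubation: 48 h compound exposure at 30 °C; detection: optical density at 615 nm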

[3] = viability gain of MRP-1-high H69AR cells under doxorubicin, pilot screen, MRP-1 activator project, CellTiter-Glo, duplicate (AID 807;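 active = viability increase at or above a cutoff of the median across tested compounds plus 3 SD, cut at about 8.5% in these data, passing the limit was not always enough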;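 note: compound pretreatment 18-22 h then 72 h combined with doxorubicin; 0% = doxorubicin alone and 100% = vehicle without doxorubicin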); details: H69AR viability with doxorubicin, CellTiter-Glo luminescence; at 10 µM; stronger effect = higher value
[4] = growth suppression of beta-catenin knockout HCT116, pilot screen, human colon tumor cells (AID 823;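 active = cell viability at or below a set limit in both duplicate runs, the limit being the all-compound median minus 4 SD, cut at about 23% in these data, passing the limit was not always enough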;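 note: 0% = wells killed by 20 µM Hyamine and 100% = untreated DMSO cell wells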); details: CellTiter-Glo, 60 h, at 10 µM, stronger effect = lower value
[5] = growth suppression of PTEN-deleted HCT116, pilot screen, cell-based, HCT116 clonal line, CellTiter-Glo (AID 824;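 active = viability at or below 27.92% in each of two runs, the all-compound median minus 4 SD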;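 note: 0% = 20 µM Hyamine control and 100% = vehicle cell control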); details: 60 h, at 10 µM, stronger effect = lower value
[6] = inhibitors of the yeast RAM network, pilot screen, dse1pr::URA3 reporter, 5-FOA selection (AID 869;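 active = inhibition over a set limit, the all-compound mean plus 3 SD, in both replicate runs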;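 note: 0% = DMSO wells with no growth and 100% = 10 µM 1-NA-PP1 with full growth; RAM network block rescues cells from 5-FOA so hits raise OD615 growth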); details: S. cerevisiae dse1pr::URA3 5-FOA growth, OD615, 2 d; at 10 µM; stronger effect = higher value; strain carries analog-sensitive mutant Cbk1 kinase
[7] = RAM signaling pathway blockade in yeast – S. cerevisiae, Pdr1DBD-CYC8 efflux-inhibited sensitized strain, primary screen (AID 1298;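 active = RAM network inhibition above 8.4% in each of two replicates, 3 SD over the compound average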;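 note: 0% = DMSO untreated cells without growth and 100% = 10 µM 1-NA-PP1 full growth; higher means more yeast growth rescued from 5-FOA killing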); details: S. cerevisiae cbk1-as DSE1-URA3 strain, 5-FOA growth OD615, 2 d; at 50 µM; stronger effect = higher value

O=C(COc1ccccc1)NCc1nnc(SCC(=O)Nc2nccs2)n1-c1ccccc1
inactive: growth inhibition [1] -10.1% | growth inhibition [2] -4.89% | viability increase [3] -1.46% | viability [4] 101% | viability [5] 101% | inhibition [6] 2.13% | RAM network inhibition [7] 4.48%

COc1ccc(CNc2nc3c(c(=O)[nH]c(=O)n3C)n2Cc2ccccc2C)cc1
inactive: growth inhibition [1] -14.8% | growth inhibition [2] -13.7% | viability increase [3] -4.3% | viability [4] 96.2% | viability [5] 89.5% | inhibition [6] 2.08% | RAM network inhibition [7] 2.1%

CCSc1nnc(NC(=O)c2cc3c(s2)CCCC3)s1
inactive: growth inhibition [1] -3.65% | growth inhibition [2] -0.425% | viability increase [3] -1.67% | viability [4] 54.3% | viability [5] 60.2% | inhibition [6] 2% | RAM network inhibition [7] -1.29%

Cc1cc(C)nc(SCc2ccccc2C#N)n1
inactive: growth inhibition [1] -9.81% | growth inhibition [2] -6.26% | viability increase [3] -0.49% | viability [4] 98.8% | viability [5] 98% | inhibition [6] 0.705% | RAM network inhibition [7] 9.71%

O=C1CCCC2=C1C(c1cn(-c3ccccc3)nc1-c1cccs1)c1c([nH]c(=O)[nH]c1=O)N2 (centres undefined)
inactive: growth inhibition [1] -11.2% | growth inhibition [2] -27.7% | viability increase [3] 1.36% | viability [4] 106% | viability [5] 99.1% | inhibition [6] 0.32% | RAM network inhibition [7] 2.19%

O=C(NCc1cccs1)c1ccccc1F
inactive: growth inhibition [1] -9.19% | growth inhibition [2] -7.24% | viability increase [3] -0.25% | viability [4] 94.2% | viability [5] 88.9% | inhibition [6] 0.385% | RAM network inhibition [7] 1.34%

COc1ccc(CNC(=O)CCS(=O)(=O)c2cccc3nonc23)cc1
inactive: growth inhibition [1] -4.22% | growth inhibition [2] -26.3% | viability increase [3] -2.89% | viability [4] 95.8% | viability [5] 100% | inhibition [6] 1.94% | RAM network inhibition [7] 6.09%

CCN=C(Nc1ccc2c(c1)OCO2)SC1CC(=O)N(c2ccccc2F)C1=O (centres undefined)
inactive: growth inhibition [1] -4.17% | growth inhibition [2] -8.21% | viability increase [3] -1.9% | viability [4] 97% | viability [5] 95.9% | inhibition [6] 3.15% | RAM network inhibition [7] 10.8%

CCOC(=O)N1CCC(N2CC34C=CC(O3)C(C(=O)Nc3ccc(F)cc3)C4C2=O)CC1 (centres undefined)
inactive: growth inhibition [1] -4.45% | growth inhibition [2] -3.7% | viability increase [3] 1.43% | viability [4] 105% | viability [5] 101% | inhibition [6] 0.885% | RAM network inhibition [7] 6.68%

COc1ccccc1NC(=O)C1=C(C)Nc2nc(-c3cccs3)nn2C1c1cccnc1 (centres undefined)
inactive: growth inhibition [1] -13.7% | growth inhibition [2] -9.57% | viability increase [3] -5.67% | viability [4] 86.7% | viability [5] 91.4% | inhibition [6] 2.23% | RAM network inhibition [7] 4.86%

Cc1cc(C)nc(SCC(=O)N2CCCCC2)n1
inactive: growth inhibition [1] -13.6% | growth inhibition [2] -20% | viability increase [3] 0.71% | viability [4] 97.4% | viability [5] 101% | inhibition [6] 2.34% | RAM network inhibition [7] 0.74%

COc1ccccc1NC(=O)c1ccc(S(=O)(=O)N2CCCC2)cc1
inactive: growth inhibition [1] -5.88% | growth inhibition [2] -5.9% | viability increase [3] 0.68% | viability [4] 114% | viability [5] 94.9% | inhibition [6] 2.33% | RAM network inhibition [7] 2.32%

COc1cccc(C2NC(=O)NC(C)=C2C(=O)Nc2ccc(C)cc2)c1 (centres undefined)
inactive: growth inhibition [1] -9.18% | growth inhibition [2] -12% | viability increase [3] 1.54% | viability [4] 106% | viability [5] 97.6% | inhibition [6] 0.285% | RAM network inhibition [7] 3.39%

O=C(CN1C(=O)CSc2ncccc21)NCCN1CCOCC1
inactive: growth inhibition [1] 0.545% | growth inhibition [2] -1.25% | viability increase [3] -0.4% | viability [4] 106% | viability [5] 99.7% | inhibition [6] 2.09% | RAM network inhibition [7] 3.41%

O=C(CSc1nc2c(cnn2-c2ccc(F)cc2)c(=O)[nH]1)N1CCCCCC1
inactive: growth inhibition [1] -3.72% | growth inhibition [2] -9.65% | viability increase [3] -3.34% | viability [4] 94.2% | viability [5] 93% | inhibition [6] 1.53% | RAM network inhibition [7] -0.11%

CCSc1nnc(Cc2cc(=O)[nH]c(=O)[nH]2)n1-c1ccc(F)cc1
inactive: growth inhibition [1] -5.83% | growth inhibition [2] -10.5% | viability increase [3] 0.38% | viability [4] 104% | viability [5] 100% | inhibition [6] 0.9% | RAM network inhibition [7] 1.04%

O=C(CCCCn1c(=O)[nH]c2ccccc2c1=O)NCCc1c[nH]c2ccccc12
inactive: growth inhibition [1] -16.7% | growth inhibition [2] -25.8% | viability increase [3] -4.05% | viability [4] 93.5% | viability [5] 93.7% | inhibition [6] 0.945% | RAM network inhibition [7] 4.06%

CCOC(=O)N1CCC(NC(=O)C2CCN(Cc3nc(-c4ccc(CC)cc4)oc3C)CC2)CC1
inactive: growth inhibition [1] -8.25% | growth inhibition [2] -7.78% | viability increase [3] -1.2% | viability [4] 84.2% | viability [5] 85.9% | inhibition [6] 0.435% | RAM network inhibition [7] 0.29%

O=C(O)c1cccc2c1C(=O)N(C1CCCCC1)C2
inactive: growth inhibition [1] -18.8% | growth inhibition [2] -5.79% | viability increase [3] -1.27% | viability [4] 104% | viability [5] 98.3% | inhibition [6] 1.97% | RAM network inhibition [7] 6.19%

CC1Cc2nc(SCC(=O)OCc3ccccc3)n(C)c(=O)c2S1 (centres undefined)
inactive: growth inhibition [1] 5.29% | growth inhibition [2] 1.86% | viability increase [3] -3.06% | viability [4] 102% | viability [5] 93.8% | inhibition [6] 0.69% | RAM network inhibition [7] 6.68%

Cc1cc(N2CCCC2)n2nc(C)nc2n1
inactive: growth inhibition [1] -10.1% | growth inhibition [2] -17.2% | viability increase [3] -0.52% | viability [4] 102% | viability [5] 101% | inhibition [6] 1.88% | RAM network inhibition [7] 1.98%

CCCC(=O)NC(C)c1nc2ccccc2n1C(C)C (centres undefined)
inactive: growth inhibition [1] -10.7% | growth inhibition [2] -16.6% | viability increase [3] 0.47% | viability [4] 97.5% | viability [5] 91.2% | inhibition [6] 0.475% | RAM network inhibition [7] 2.52%

O=C1CCCC(O)=C1C1C2=C(CCCC2=O)Oc2ccccc21 (centres undefined)
inactive: growth inhibition [1] -12.6% | growth inhibition [2] -10.5% | viability increase [3] -5.35% | viability [4] 91.6% | viability [5] 90.1% | inhibition [6] 2.33% | RAM network inhibition [7] 3.55%

Cc1ccc(S(=O)(=O)N2CCCC2C(=O)Nc2nccs2)cc1 (centres undefined)
inactive: growth inhibition [1] -15.2% | growth inhibition [2] -6.25% | viability increase [3] -1.37% | viability [4] 97% | viability [5] 98.6% | inhibition [6] -0.275% | RAM network inhibition [7] 4.76%

CCn1c2ccccc2c2nnc(SCC(=O)c3ccccc3)nc21
inactive: growth inhibition [1] -1.37% | growth inhibition [2] 13.5% | viability increase [3] -2.35% | viability [4] 94.8% | viability [5] 90.7% | inhibition [6] 2.33% | RAM network inhibition [7] 6.1%

O=C(CSc1nnc(C2COc3ccccc3O2)o1)N1CCCCC1 (centres undefined)
inactive: growth inhibition [1] -7.62% | growth inhibition [2] 2.56% | viability increase [3] -0.36% | viability [4] 98.7% | viability [5] 105% | inhibition [6] -0.035% | RAM network inhibition [7] 0.97%

Cc1c(N=C/C=C/c2ccccc2)cnn1C
inactive: growth inhibition [1] -8.46% | growth inhibition [2] -12.3% | viability increase [3] -5.08% | viability [4] 91.7% | viability [5] 90.5% | inhibition [6] 1.85% | RAM network inhibition [7] 3.36%

Source: PubChem BioAssay
